RGS4 act: RGS4 potentiators or activators, primary screen, cell-based, HEK293 M3R inducible RGS4, calcium flux; 310,000 tested, 0.92% active; carbachol calcium flux Fluo4; stronger effect = lower value; B-score at 10 µM; AID 463111, 2010;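 active = B-score of the integrated calcium signal more than 4 SD below the library mean, with starting fluorescence not abnormally high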;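 note: negative B-score means reduced calcium response which marks RGS4 activation or potentiation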
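Reagent: ECmax carbachol challenge; Test system: M3R-expressing HEK293 line, RGS4 induced by doxycycline; Schedule: overnight RGS4 induction, 30 min dye load 37 °C, 20 min compound RT; Detection: calcium dye Fluo4 fluorescence; Read-out: Agonist-evoked peak-minus-minimum fluorescence over baseline, integrated ratio, B score.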
MrgX1 antag: antagonists of human MrgX1 receptor, primary screen, HEK293 cells, Fluo-4 calcium flux; BAM8-22 antagonism; stronger effect = lower value; 310,000 tested, 1.3% active; B-score at 10 µM; Mas-related G-protein coupled receptor member X1 (Homo sapiens), Q96LB2;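 active = calcium-response B-score plate-corrected more than 3 library SD below zero, starting fluorescence within 5 deviations, no agonist response on first addition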;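 note: peak minus trough fluorescence over baseline after final BAM8-22 challenge near maximal dose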
Target sequence (Q96LB2 whole entry, looked up): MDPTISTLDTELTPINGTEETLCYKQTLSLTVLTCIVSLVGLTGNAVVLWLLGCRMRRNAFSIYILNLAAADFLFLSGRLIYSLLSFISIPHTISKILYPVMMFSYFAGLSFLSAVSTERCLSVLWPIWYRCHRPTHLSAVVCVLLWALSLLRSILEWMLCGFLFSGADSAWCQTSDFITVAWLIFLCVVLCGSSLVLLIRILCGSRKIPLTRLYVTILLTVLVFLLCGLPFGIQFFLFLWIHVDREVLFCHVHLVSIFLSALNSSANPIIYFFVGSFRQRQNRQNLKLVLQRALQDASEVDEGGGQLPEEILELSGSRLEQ
MrgX1 agonist: agonists of human MrgX1 receptor, primary screen, HEK293 cells, Fluo-4 calcium flux. Mas-related G-protein coupled receptor member X1 (Homo sapiens), Q96LB2. Fluo-4 calcium fluorescence, agonist mode; stronger effect = higher value. B-score at 10 µM. 310,000 tested, 0.44% active. AID 588627, 2011;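 active = calcium response B-score plate-corrected fluorescence ratio at least 3 library SD, with starting fluorescence B-score inside 5 SD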
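Test system: Stable human MrgX1 HEK293 cell line | Schedule: Overnight plating before 1 h dye loading | Read-out basis: Baseline-normalised fluorescence change ratio, B-scored | Detection: Kinetic calcium dye fluorescence, Fluo-4 NW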
MrgX1 PAM: positive allosteric modulators of MrgX1, primary screen, HEK293 cells, Fluo-4 calcium flux. Mas-related G-protein coupled receptor member X1 (Homo sapiens), Q96LB2. FDSS; stronger effect = higher value. B-score at 10 µM. 310,000 tested, 0.63% active;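 active = plate-corrected calcium response at least 3 library SD above typical, normal starting fluorescence, not activating the receptor alone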;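 note: compound read alongside a low EC10 to EC30 dose of BAM8-22 agonist; peak minus trough fluorescence over baseline measured at the second addition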
RGS4 inh: RGS4 inhibitors, primary screen, cell-based, HEK293 M3R inducible RGS4, calcium flux. Regulator of G-protein signaling 4 (Homo sapiens), P49798. Fluo-4 calcium flux; stronger effect = higher value; triggered by carbachol at its EC20. B-score at 10 µM. 310,000 tested, 0.45% active;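 active = B-score, a plate-corrected calcium signal, over three deviations above library mean, with baseline fluorescence within five deviations of library mean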;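 note: RGS4 expression induced by doxycycline in cells with stable M3 receptor; B-score is computed from the integrated fluorescence ratio over baseline after carbachol; higher B-score means a larger calcium signal and so more RGS4 inhibition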
Target sequence (P49798 whole entry, looked up): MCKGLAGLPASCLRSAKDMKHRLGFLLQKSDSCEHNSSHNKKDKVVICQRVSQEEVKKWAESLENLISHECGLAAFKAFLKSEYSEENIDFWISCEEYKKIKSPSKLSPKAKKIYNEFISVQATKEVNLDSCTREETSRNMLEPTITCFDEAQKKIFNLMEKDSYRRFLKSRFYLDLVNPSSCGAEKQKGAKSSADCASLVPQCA
RGS4 act valid: reduced carbachol calcium response, RGS4-induced M3R cells, confirmation, RGS4 activator project, cell-based, HEK293 M3R/RGS4 inducible, calcium flux, duplicate | shares compounds with RGS4 act | carbachol calcium flux Fluo4 | AID 602282, 2012 | 1,100 tested, 89% active | inhibition, % at 10 µM;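 active = inhibition above 3 SD of the buffer control wells, cut at about 41% in these data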;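 note: signal is the integrated peak-minus-minimum Fluo4 fluorescence over baseline ratio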
RGS4 act ctr: activity in cells without induced RGS4 expression. shares compounds with RGS4 act. HEK293 M3R non-induced RGS4, Fluo4 calcium flux; after carbachol challenge at its EC90. inhibition, % at 10 µM. 1,100 tested, 82% active. AID 602283;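 active = inhibition exceeding 3 SD of buffer-only control wells, cut at about 26% in these data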;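 note: percent drop in integrated peak-minus-baseline over baseline Fluo4 ratio after carbachol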
* hit, by the source's call; i = inactive; . = no result shown. Rows were chosen to be rich in hits. Some 3.5% of all compounds tested hit in one or more screens of this group.

SMILES	RGS4 act	MrgX1 antag	MrgX1 agonist	MrgX1 PAM	RGS4 inh	RGS4 act valid	RGS4 act ctr
CC(Cc1ccccc1Sc1ccc(O)cc1)N(C)C (stereo unspecified)	-9.2*	i	i	i	i	95*	94*
CCOc1cccc(N2C(=O)/C(=C/c3ccco3)C(=O)NC2=S)c1	i	i	i	i	i	.	.
Cc1c(C(=O)N2CCC3(CC2)OCCO3)sc2ncnc(N3CCN(c4ccccn4)CC3)c12	.	i	i	i	.	.	.
CCN1CCN(C(=O)COc2ccc3c(c2)C(=O)CC2(CCN(C(C)=O)CC2)O3)CC1	i	i	i	i	i	.	.
N#CC(C#N)=Cc1cccnc1	i	-4.6*	i	i	i	.	.
CCN(CC)S(=O)(=O)c1cc(NC(=O)C(C)N2CC=C(c3ccccc3)CC2)ccc1C (stereo unspecified)	-7.6*	i	i	i	i	79*	35*
CCN(CC)c1ccc(N=Cc2c(O)n(Cc3ccco3)c(=O)[nH]c2=O)cc1	i	i	i	i	i	.	.
C=C(C)[C@H]1CN[C@H](C(=O)O)[C@H]1CC(=O)O	i	i	i	i	i	.	.
COc1ccc(C2=NS(=O)(=O)N(C)C(C(=O)N3CCC4(CC3)OCCO4)=C2)cc1OC	i	i	i	i	i	.	.
O=C1NC(=O)C(=Cc2ccc(OCCOc3ccc([N+](=O)[O-])cc3)cc2)C(=O)N1	i	-4.8*	i	i	i	.	.
CN1CC=C(/C=C/c2ccc(-c3ccccc3)cc2)CC1	-8.7*	i	i	i	i	66*	31*
CCCCCn1c(=O)c(C(=O)Nc2cccc(C)n2)c(O)c2ccccc21	i	i	i	i	i	.	.
COc1cc2[nH]c(C(=O)N3CCC4(CC3)OCCO4)cc2c(OC)c1OC	i	i	i	i	i	.	.
O=C1NC(=O)N(Cc2ccccc2)C(=O)/C1=C/c1cnn(-c2ccccc2)c1	i	-5.5*	i	i	i	.	.
CCOP(=S)(NN(Cc1ccccc1)C(=O)c1ccccc1)OCC	-14*	i	i	i	i	0	0
CC(N)Cc1ccccc1Sc1ccc(O)cc1 (stereo unspecified)	i	i	i	i	i	.	.
COC(=O)c1ccc(COc2cc(C)cc3oc(=O)c4c(c23)CCCC4)o1	-11*	i	i	i	i	79*	46*
CCn1ccnc1CN1CCCC(C(=O)c2cccc(C(F)(F)F)c2)C1 (stereo unspecified)	-9.9*	i	i	i	i	93*	87*
CC(=O)N1CCC(N2CCCC(C(=O)c3cccc(Cl)c3)C2)CC1 (stereo unspecified)	-10*	i	i	i	i	80*	84*
Clc1ccc(C(OCCN2CCCCC2)c2ccccc2)cc1 (stereo unspecified)	.	i	i	i	.	.	.
CCN(CC)CCCOC(=O)C(OC)(c1ccccc1)c1ccccc1	-11*	i	i	i	i	91*	86*
CCOC(=O)C1(CCc2ccccc2)CCN(Cc2csc(C(C)=O)c2)CC1	i	i	i	i	i	.	.
CCCCn1c(=O)c(C(=O)NCc2ccccc2)c(O)c2ccccc21	i	i	i	i	i	.	.
CSc1ccc(C(=O)C2CCCN(Cc3cccnc3)C2)cc1 (stereo unspecified)	-8.5*	i	i	i	i	68*	26*
O=C(O)C(O)(c1ccccc1)C1CCCCC1 (stereo unspecified)	i	i	i	i	i	.	.
SMILES	RGS4 act	MrgX1 antag	MrgX1 agonist	MrgX1 PAM	RGS4 inh	RGS4 act valid	RGS4 act ctr
OC(c1cccc(Cl)c1)(c1cccc(Cl)c1)C1CN2CCC1CC2 (stereo unspecified)	-14*	i	i	i	i	93*	93*
CC(=O)O[C@H]1CC[C@@]2(C)[C@H](C1)C(=O)C[C@H]1[C@@H]3CC[C@@H]4[C@@H](CN5C[C@@H](C)CC[C@H]5[C@@]4(C)O)[C@@H]3C[C@@H]12	-7*	i	i	i	i	.	.
CCN(CC)c1ccc(/C=C2\C(=O)NC(=S)N(c3ccc(OC)cc3OC)C2=O)o1	-7.2*	i	i	i	i	.	.
Oc1c(Cl)c(Cl)c(Cl)c(Cl)c1Cl	i	i	i	i	i	.	.
CCOc1ccc(N2C(=O)NC(=O)/C(=C\c3cc(OC)c(OC)cc3[N+](=O)[O-])C2=O)cc1	i	i	i	i	i	.	.
COC(=O)C1=C(c2cc3ccccc3s2)C[C@@H]2CC[C@H]1N2C(=O)N1CCCCC1	i	i	i	i	i	.	.
CCOP(=O)(OCC)C(Cc1ccccc1)NC(C)=O (stereo unspecified)	i	i	i	i	i	.	.
COc1cccc(-n2c(O)c(C=NCCN3CCNCC3)c(=O)[nH]c2=S)c1	i	i	i	i	i	.	.
COc1ccc(C(=O)C2CCCN(C3CSCCSC3)C2)c(C)c1 (stereo unspecified)	-8.8*	i	i	i	i	86*	44*
CN1C(=O)/C(=C\c2ccc(N3CCCCC3)o2)C(=O)NC1=S	i	i	29*	i	i	.	.
CC(=NCc1ccc2c(c1)OCO2)c1c(O)n(Cc2ccccc2)c(=O)[nH]c1=O	i	i	i	i	i	.	.
COc1ccc(C(=O)C2CCCN(C3CSCCSC3)C2)c(OC)c1 (stereo unspecified)	-7.7*	i	i	i	i	45*	84*
Cc1ccnc(NS(=O)(=O)c2ccc(N=Cc3c(O)n(C)c(=O)n(C)c3=O)cc2)n1	i	i	i	6.6*	i	.	.
CCOC(=O)C1(CCc2ccccc2)CCN(Cc2cccc3cnccc23)CC1	-11*	i	i	i	i	89*	59*
CCOC(C(=O)OCCC[N+](C)(CC)CC)(c1ccccc1)c1ccccc1	-8.7*	i	i	i	i	.	.
CCC1(c2ccc(N)cc2)CCC(=O)NC1=O (stereo unspecified)	i	i	i	i	i	.	.
